The EternaBench riboswitch data

Test system: MS2 coat protein
Assay: apparent Kd, MS2 coat protein; higher = weaker binding; RNA-MaP array; FMN 200 µM where present
Outline: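 Each design was made on Illumina sequencing-chip clusters by stalled E. coli RNA polymerase and titrated with SNAP-549-labelled MS2 coat protein from 0.7 or 1.5 nM, doubling to 3 µM, in the absence and then the presence of constant ligand. The buffer was 100 mM Tris-HCl pH 7.5, 80 mM KCl, 4 mM MgCl2, BSA, DTT, yeast tRNA and Tween-20. The apparent Kd is the median of filtered per-cluster fits of binding curves, with green signal normalised to red-channel RNA signal and control-cluster median Fmax.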

[1] = designed as: ON switch for flavin mononucleotide, no ligand
[2] = ligand present: flavin mononucleotide, designed as: ON switch for flavin mononucleotide
[3] = designed as: OFF switch for flavin mononucleotide, no ligand
[4] = ligand present: flavin mononucleotide, designed as: OFF switch for flavin mononucleotide

UGUGUUAUCGGAGGAUAUCGAUAUCAAACAUGAGGAUCACCCAUGUUGAGGAUCACCCAUGUUCACGAGAAGGCCGGCGUACUC
apparent Kd [1]: 112 nM
apparent Kd [2]: 194 nM

GCACCUGCGUAGAAGGUACUAUAUAAUGCAGUGUAAGGAUAUACAUACAUGAGGAUCACCCAUGUAAAUGGAAUUUGCAGGUGC
apparent Kd [1]: 12.2 nM
apparent Kd [2]: 10.3 nM

GGUGGUCCUGUUACAUGAGGAUCACCCAUGUGAGGGCCACGUAGAAGGACCCAGAACUCCUUUGGGUAGGAUAUAUGGGCCUUC
apparent Kd [3]: 4.78 nM
apparent Kd [4]: 5.97 nM

AAACACGGCGAACCGGCGUUCGUACAUGAGGAUCACCCAUGUCAGGAUAUCUCGAUCUUUGAAUGAGAGAAGGGACAGGAUCCU
apparent Kd [3]: 700 nM
apparent Kd [4]: 375 nM

UAGGUCGCAGGAUAUGCUGGGUGCAUAUCUUAGUGCAGGAGACAUGAGGAUCACCCAUGUAGAAGGGCGCGCUG
apparent Kd [3]: 44.9 nM
apparent Kd [4]: 124 nM

AUCAGCUCGUCAGGAUAUACGUCACUGCGACAGCAGUGUGGUAAGAUCACAUGAGGAUCACCCAUGUAGAAGGGACGAGCUGAU
apparent Kd [3]: 14.2 nM
apparent Kd [4]: 297 nM

UGAGGACAUGAGGAUCACCCAUGUAAGGAUAUGCGGAGAGAUUGGAGAGGUCGAGGAGGCAGAAGGUACAGGAC
apparent Kd [3]: 143 nM
apparent Kd [4]: 74.7 nM

UGGUACUAGGGAGGAUAUGGGAAGAUACAUGAGGAUCACCCAUGUUUAAGAAUGCCGAGAGGCAACUAGAAGGCCCUAGUACAU
apparent Kd [1]: 537 nM
apparent Kd [2]: 18.7 nM

CGUAUACAUGAGGAUCACCCAUGUAAGGAUAUGCUUUAUUAUUAUUAUUAUUAUUGUUGCAGAAGGUACAUUGC
apparent Kd [3]: 19 nM
apparent Kd [4]: 17.7 nM

CAAACGUGAGGAUAUACAUGAGGAUCACCCAUGUGCUCCUCUAAACUGAAGAAGUAAUGUAGAAGGCACGUUUG
apparent Kd [3]: 39.2 nM
apparent Kd [4]: 17.7 nM

AUAAUUUUAUAUAUCUUUUUUAUCAGAAGGCAUAACAUGAGGAUCACCCAUGUAUAUUAUAGUUAUGAGGAUAUGAUUUAGUUA
apparent Kd [3]: 10.2 nM
apparent Kd [4]: 11.4 nM

AGUUGAAAUACAGGAUAUAUAUUAUUUUUAUUUAUAGAAGGGUAAUCACAUGAGGAUCACCCAUGUAUAUACGAGGAAGAAGAG
apparent Kd [1]: 292 nM
apparent Kd [2]: 263 nM

GCCUCACAUGAGGAUCACCCAUGUCAGGAUAUCUAAGGCGAGGUGCAGGCACUUCGUGAGAGAAGGGACGUCAA
apparent Kd [3]: 21.4 nM
apparent Kd [4]: 49.8 nM

UGAUCGAGAGAUCUUAGAUUCUGCAAGGAUAUGCAAGAGUUGCGCUUUACAUGAGGAUCACCCAUGUAGAAGGUGUAGAGUCUA
apparent Kd [3]: 6.27 nM
apparent Kd [4]: 6.62 nM

UGUAUGGACAGAGGAUAUGCCGGUAGGAUCUACUAUCGAAGAAUCCUCACAUGAGGAUCACCCAUGUAGAAGGCUGUCCAUACU
apparent Kd [3]: 9.36 nM
apparent Kd [4]: 42.8 nM

UUUUAGUCAGGAUAUACAUGAGGAUCACCCAUGUAAAAUUUUAGUUUAAUUUGAAUGUGUAGAAGGGACAUUUU
apparent Kd [3]: 24.7 nM
apparent Kd [4]: 22.9 nM

GUGUACAGAGGAUAUGCUGGAAUCUAGCGAAGCUAGGUUCCACAUGAGGAUCACCCAUGUAGAAGGCUGUACAC
apparent Kd [3]: 23.3 nM
apparent Kd [4]: 14.2 nM

UAUAUAUAGUAAGGAUAUGUAUUUAUUUUAUAAACAGAAGGUACUGACAUGAGGAUCACCCAUGUUUUAGUGUGGGCAUGUAGA
apparent Kd [3]: 89.1 nM
apparent Kd [4]: 128 nM

AUAUUGAUAGUAAGGAUAUGCGUGUGUGUAGUUAUGCAGAAGGUACAUGAGGAUCACCCAUGUAUUAAUGUGUG
apparent Kd [3]: 18.1 nM
apparent Kd [4]: 21.6 nM

GGUACGCAUGUAGGAUAUCGAGCUCAAAGAGCUCGAGAAGGACAUGAGGAUCACCCAUGUCCUCACAGACAGUGAGGGCGUACC
apparent Kd [3]: 18 nM
apparent Kd [4]: 26.5 nM

GUGGUCAGACAUGAGGAUCACCCAUGUGGAAUAAAUAACACACAGGAUAUCGAAUAUAAAAUAUACGAGAAGGGUGGAUUGGUG
apparent Kd [1]: 388 nM
apparent Kd [2]: 209 nM

UAAAUCUUGUAAGGAUAUACACGAGAUUCAAGUGUAGAAGGUACUUACAUGAGGAUCACCCAUGUAUACAUGGAUAAUAUAUAU
apparent Kd [1]: 206 nM
apparent Kd [2]: 32.2 nM

AUCAUGAGAGGAUAUACAUGAGGAUCACCCAUGUUGUUAACACCAUGAGCUCAUUUACGUAGAAGGCUCAUUUG
apparent Kd [3]: 28.1 nM
apparent Kd [4]: 51.9 nM

GUGGUAUUCGUAGGAUAUCCGUCGCCACCGUGUGGAGAAGGACGAACAUGAGGAUCACCCAUGUAUCAUGGUGUGGACGUUGUC
apparent Kd [3]: 80.2 nM
apparent Kd [4]: 88.4 nM

GAAGCAGAUCAGAAGGACAACGUAGUUUCUGGCUUGGUGGCCCUCGUUUGUAGGAUAUGAUCUAACAUGAGGAUCACCCAUGUG
apparent Kd [1]: 53.2 nM
apparent Kd [2]: 11.7 nM

AUGGACGUCGUAGGAUAUGUAGGAUUCUCGUACAUGAGGAUCACCCAUGUUGACGUCGAGGACGGACAGAAGGGCGGUGUCUAU
apparent Kd [1]: 64.6 nM
apparent Kd [2]: 9.38 nM

AUAAAACAUGAGGAUCACCCAUGUCAGGAUAUACGAUAUUAAAUUUAAUAUAUUUAUAGUAGAAGGGACAAAUA
apparent Kd [3]: 50.4 nM
apparent Kd [4]: 55 nM

UUUUAGUGAGGAUAUGUGGCUUCGAUCGUGAGAUCGAGGCUACAGAAGGCACAUGAGGAUCACCCAUGUUCCUA
apparent Kd [3]: 16.6 nM
apparent Kd [4]: 81.7 nM

GGCGGACAUGAGGAUCACCCAUGUAAGGAUAUUAGGCGAUCGUCGAAAGACGAUAGCCUGAGAAGGUACGCGCC
apparent Kd [3]: 14.7 nM
apparent Kd [4]: 17.2 nM

UACCACGUUUGAUUAGGCGUGACAUGAGGAUCACCCAUGUGUCAGGAUAUACAUGGGCGGGCCCAGUAGAAGGGACUUAAUAGC
apparent Kd [1]: 327 nM
apparent Kd [2]: 65.1 nM

GUUUUUGCAUGAGGAUAUGCUCGCAUUUCAAGAGCAGAAGGUAUUUCUUUUGACAUGAGGAUCACCCAUGUAUUUAUCAUUGAA
apparent Kd [1]: 21 nM
apparent Kd [2]: 18.9 nM

UGUCGGAGCAGAGGAUAUUACAUGAGGAUCACCCAUGUAUGAACCAAUAGCUGGAGACAGCAAUGUAAGAAGGCUGCUCCGACA
apparent Kd [3]: 12.2 nM
apparent Kd [4]: 171 nM

GUGUACUGAGGAUAUGCUGGAAUCUAGCGAAGCUAGGUUCCACAUGAGGAUCACCCAUGUAGAAGGCGGUACAC
apparent Kd [3]: 34.2 nM
apparent Kd [4]: 13.7 nM

GCAUCACAUGAGGAUCACCCAUGUCUUCGGAGUGGAGGAUAUGGUCACUGUAAACAGUGGCCAGAAGGCCGGAUGC
apparent Kd [1]: 82.6 nM
apparent Kd [2]: 94.5 nM

CGACGUUGGGAGAAGGAGUAAAAUACAUGAGGAUCACCCAUGUCAGGUGCUAGGAUAUCCUCGCGUGGCAGGGUCGGCCCGUGU
apparent Kd [1]: 97.2 nM
apparent Kd [2]: 32.7 nM

CACAAGUAUAACGAUUUCAAGGCACAGGAUAUGAGUGUGCACAUGAGGAUCACCCAUGUUAUAACUUAGAAGGGUGACCAUCGC
apparent Kd [1]: 402 nM
apparent Kd [2]: 433 nM

ACAUCGUGAGACAUGAGGAUCACCCAUGUGUGAUAGUGGGCACAGGAUAUCCAGACUUGGAAUCUGGAGAAGGGUGAUCGUUAA
apparent Kd [1]: 86.7 nM
apparent Kd [2]: 129 nM

ACUAGAUGAGGAUAUGCAUAUUUUCGUGUUCUUCUAGAUUAACAUGAGGAUCACCCAUGUAGAAGGCGUCUGGC
apparent Kd [3]: 18.6 nM
apparent Kd [4]: 33.8 nM

GUAUCUUACCGAGGAUAUUUACGAUUAGUGUAGACAUGAGGAUCACCCAUGUGGCGUUAGUCACGGGAGAAGGCGGUUUGAUAC
apparent Kd [1]: 92.2 nM
apparent Kd [2]: 20.5 nM

CCGUAGGGAGGAUAUCCAAUAUAUGACAUGAGGAUCACCCAUGUUUCCACUCGUACCUCCGGAGAAGGCCCAUCCC
apparent Kd [3]: 24.9 nM
apparent Kd [4]: 22.3 nM

AGGAAGUGAGGAUAUGCAGUGGCUAGUAGACGCUAGCACUUGUAGAAGGCACAUGAGGAUCACCCAUGUUUAAA
apparent Kd [3]: 31.9 nM
apparent Kd [4]: 36.9 nM

AAAAACUCAGGAUAUAUUAUGGGACAAUGAAGGAAGAUAAAACAUGAGGAUCACCCAUGUAGAAGGGAGAAAAA
apparent Kd [3]: 58.5 nM
apparent Kd [4]: 67.5 nM

UUAUACGUUGAGGAUAUGUUAUUUAGUAUAGUUACAGAAGGCGAUACAUGAGGAUCACCCAUGUUUAUGGGCAU
apparent Kd [3]: 196 nM
apparent Kd [4]: 153 nM

GUAGCAUAAUCAGGAUAUUCAGAGAAUAGAUAGACAUGAGGAUCACCCAUGUGGCGAAAGCCUAGGGAGAAGGGAUAAUGCUAC
apparent Kd [1]: 190 nM
apparent Kd [2]: 32.5 nM

CCUGCCAGGACAGGAUAUCUGAGCUGGGACAUGUCUUUUAAGGACAUGAGGAUCACCCAUGUUCAAGAGAAGGGUCAAGGGCGU
apparent Kd [3]: 401 nM
apparent Kd [4]: 210 nM

CGGUUCUGAGGAUAUCCACCCUCAUACAUGAGGAUCACCCAUGUUCACCCUUGGGUUCCCGGAGAAGGCAGUUUUC
apparent Kd [3]: 233 nM
apparent Kd [4]: 570 nM

AGCGUGGUCCACUUGGACGCCUACGAGGAUAUCCUGUCACAUGAGGAUCACCCAUGUAGGCACACGGAGAAGGCGUAGACUUAA
apparent Kd [1]: 25.8 nM
apparent Kd [2]: 6.8 nM

CGCAACAUACAGAAGGAGUUAUUGAGAGGUUUACUAGGAUAUGUUCACAUGAGGAUCACCCAUGUCGUUUGGGAUUUUGUUGCG
apparent Kd [3]: 125 nM
apparent Kd [4]: 51.3 nM

UCUCUUCUGUAGAAGGCCCAACUUGUGAAGGCAACGAUGCUAUAGAAGUAGGGAGGAUAUACAUGAGGAUCACCCAUGUAGGAA
apparent Kd [3]: 9.28 nM
apparent Kd [4]: 13.4 nM

GUAAUUAUAUAGGAUAUCGAACUUAUUAUUUAACGAGAAGGAUGAACAUGAGGAUCACCCAUGUGGUAUCAUGG
apparent Kd [3]: 156 nM
apparent Kd [4]: 190 nM

AGCUCAAAAGUGAGGAUAUCUAGGGUCAAAUGACCGGAGAAGGCACAUGAGGAUCACCCAUGUAACGCCAUGGA
apparent Kd [3]: 12.9 nM
apparent Kd [4]: 31.6 nM

AUAGAGAUAGCGAUAUGAUCGAGAGAUCAUGUCGCUAAGAUUAGAAGGACAUGAGGAUCACCCAUGUAGGAUAUGGGAGUAGAA
apparent Kd [1]: 127 nM
apparent Kd [2]: 49.8 nM

GUAGAACAUGAGGAUCACCCAUGUGAAGACGCAUGAGGAUAUAUCCGUACCUAGCAUACGAUAGAAGGCAUGAUAC
apparent Kd [1]: 113 nM
apparent Kd [2]: 49.7 nM

AACUGACAUGAGGAUCACCCAUGUCAGGAUAUGACUUGACGAAAUAAAACACGUCAUGUCAGAAGGGACAUGAA
apparent Kd [3]: 17.4 nM
apparent Kd [4]: 15.2 nM

AUAUUUGUGUAGAAGGUACGUGAUUAGUUAUAGUAAGGAUAUACUGACAUGAGGAUCACCCAUGUAUAAAUGGUUAAAUGUUCU
apparent Kd [1]: 27.9 nM
apparent Kd [2]: 20 nM
